Results: ChEMBL document CHEMBL3227917, “Structure-activity relationships of dimeric Catharanthus alkaloids. 2. Experimental antitumor activities of N-substituted deacetylvinblastine amide (vindesine) sulfates” (J Med Chem, 1979)

Key:
Mus musculus [1] = experiment: Toxicity in C3H mouse allografted with mouse Gardner lymphosarcoma assessed as lethality at 0.40 mg/kg, ip administered daily for 8 to 10 days; format: organism-based; design: dose 0.4 mg/kg, route intraperitoneal; conditions: in vivo, 0.4 mg/kg
How it was run: (§1)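 Tumor-bearing mice given sulfate salts ip daily for 8–10 days; values are the average of one or more tests. Toxic means lethal to ≥5 of 10 animals per group.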

Mus musculus [2] = experiment: Toxicity in AKR mouse allografted with mouse Ridgway osteogenic sarcoma assessed as lethality at 0.20 mg/kg, ip administered daily for 8 to 10 days compound treatment commenced 8 days after tumor implantation; format: organism-based; design: dose 0.2 mg/kg, route intraperitoneal; conditions: in vivo, 0.2 mg/kg; how it was run: as §1
Mus musculus [3] = experiment: Toxicity in AKR mouse allografted with mouse Ridgway osteogenic sarcoma assessed as lethality at 0.40 mg/kg, ip administered daily for 8 to 10 days compound treatment commenced 8 days after tumor implantation; format: organism-based; design: dose 0.4 mg/kg, route intraperitoneal; conditions: in vivo, 0.4 mg/kg; how it was run: as §1
[4] = Antitumor activity against mouse Ridgway osteogenic sarcoma allografted in AKR mouse assessed as tumor growth inhibition at 0.10 mg/kg, ip administered daily for 8 to 10 days compound treatment commenced 8 days after tumor implantation; format: functional; conditions: route intraperitoneal, read-out: TGI
[5] = Antitumor activity against mouse Gardner lymphosarcoma allografted in C3H mouse assessed as tumor growth inhibition at 0.20 mg/kg, ip administered daily for 8 to 10 days; format: functional; conditions: route intraperitoneal, read-out: TGI
How it was run: (§2)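 Gardner lymphosarcoma in C3H mice; sulfate salts unless noted, given ip daily for 8–10 days, treatment starting 8 days after tumor implantation. Tumor growth inhibition scored as –, 0–25%; +, 26–50%; ++, 51–75%; +++, 76–100%; T, lethal to ≥5 of 10 animals per group. Average of one or more tests.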

[6] = Antitumor activity against mouse Gardner lymphosarcoma allografted in C3H mouse assessed as tumor growth inhibition at 0.10 mg/kg, ip administered daily for 8 to 10 days; format: functional; conditions: route intraperitoneal, read-out: TGI; how it was run: as §2
[7] = Antitumor activity against mouse Ridgway osteogenic sarcoma allografted in AKR mouse assessed as tumor growth inhibition at 0.05 mg/kg, ip administered daily for 8 to 10 days compound treatment commenced 8 days after tumor implantation; format: functional; conditions: route intraperitoneal, read-out: TGI
Mus musculus [8] = experiment: Toxicity in C3H mouse allografted with mouse Gardner lymphosarcoma assessed as lethality at 0.20 mg/kg, ip administered daily for 8 to 10 days; format: organism-based; design: dose 0.2 mg/kg, route intraperitoneal; conditions: in vivo, 0.2 mg/kg; how it was run: as §1
[9] = Antitumor activity against mouse Gardner lymphosarcoma allografted in C3H mouse assessed as tumor growth inhibition at 0.30 mg/kg, ip administered daily for 8 to 10 days; format: functional; conditions: route intraperitoneal, read-out: TGI; how it was run: as §2
[10] = Antitumor activity against mouse Gardner lymphosarcoma allografted in C3H mouse assessed as tumor growth inhibition at 0.40 mg/kg, ip administered daily for 8 to 10 days; format: functional; conditions: route intraperitoneal, read-out: TGI; how it was run: as §2
[11] = Antitumor activity against mouse Ridgway osteogenic sarcoma allografted in AKR mouse assessed as tumor growth inhibition at 0.40 mg/kg, ip administered daily for 8 to 10 days compound treatment commenced 8 days after tumor implantation; format: functional; conditions: route intraperitoneal, read-out: TGI
[12] = Antitumor activity against mouse Ridgway osteogenic sarcoma allografted in AKR mouse assessed as tumor growth inhibition at 0.20 mg/kg, ip administered daily for 8 to 10 days compound treatment commenced 8 days after tumor implantation; format: functional; conditions: route intraperitoneal, read-out: TGI
Mus musculus [13] = experiment: Toxicity in C3H mouse allografted with mouse Gardner lymphosarcoma assessed as lethality at 0.30 mg/kg, ip administered daily for 8 to 10 days; format: organism-based; design: dose 0.3 mg/kg, route intraperitoneal; conditions: in vivo, 0.3 mg/kg; how it was run: as §1
[14] = Antitumor activity against mouse Ridgway osteogenic sarcoma allografted in AKR mouse assessed as tumor growth inhibition at 0.30 mg/kg, ip administered daily for 8 to 10 days compound treatment commenced 8 days after tumor implantation; format: functional; conditions: route intraperitoneal, read-out: TGI
[15] = Dissociation constant, pKa of the compound; format: physicochemical
How it was run: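 Electrometric titration in 66% aqueous DMF.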

SMILES | Activity (Mus musculus [1]) | Activity (Mus musculus [2]) | Activity (Mus musculus [3]) | inhibition in vivo at 0.1 mg/kg [4] [%] | inhibition in vivo at 0.2 mg/kg [5] [%] | inhibition in vivo at 0.1 mg/kg [6] [%] | inhibition in vivo at 0.05 mg/kg [7] [%] | Activity (Mus musculus [8]) | inhibition in vivo at 0.3 mg/kg [9] [%] | inhibition in vivo at 0.4 mg/kg [10] [%] | inhibition in vivo at 0.4 mg/kg [11] [%] | inhibition in vivo at 0.2 mg/kg [12] [%] | Activity (Mus musculus [13]) | inhibition in vivo at 0.3 mg/kg [14] [%] | pKa [15]
CCNC(=O)[C@@]1(O)[C@H](O)[C@]2(CC)C=CCN3CC[C@@]4(c5cc([C@@]6(C(=O)OC)C[C@@H]7CN(CCc8c6[nH]c6ccccc86)C[C@](O)(CC)C7)c(OC)cc5N(C)[C@@H]14)[C@@H]32.O=S(=O)(O)O | Toxic | Toxic | Toxic | 0 | 76 | 0 |  |  |  |  |  |  |  |  | 
CC[C@]1(O)C[C@H]2CN(CCc3c([nH]c4ccccc34)[C@@](C(=O)OC)(c3cc4c(cc3OC)N(C)[C@H]3[C@@](O)(C(=O)NC(C)C)[C@H](O)[C@]5(CC)C=CCN6CC[C@]43[C@@H]65)C2)C1.O=S(=O)(O)O | Toxic | Toxic | Toxic | 76 |  | 0 | 0 | Toxic |  |  |  |  |  |  | 
CC[C@]1(O)C[C@H]2CN(CCc3c([nH]c4ccccc34)[C@@](C(=O)OC)(c3cc4c(cc3OC)N(C)[C@H]3[C@@](O)(C(=O)NCc5ccccc5)[C@H](O)[C@]5(CC)C=CCN6CC[C@]43[C@@H]65)C2)C1 |  |  |  | 0 | 26 |  |  |  | 0 | 0 | 76 | 0 |  |  | 
CC[C@]1(O)C[C@H]2CN(CCc3c([nH]c4ccccc34)[C@@](C(=O)OC)(c3cc4c(cc3OC)N(C)[C@H]3[C@@](O)(C(=O)N(C)C)[C@H](O)[C@]5(CC)C=CCN6CC[C@]43[C@@H]65)C2)C1.O=S(=O)(O)O | Toxic | Toxic | Toxic | 0 | 26 |  |  |  |  |  |  |  | Toxic |  | 
CC[C@]1(O)C[C@H]2CN(CCc3c([nH]c4ccccc34)[C@@](C(=O)OC)(c3cc4c(cc3OC)N(C)[C@H]3[C@@](O)(C(=O)NCCN)[C@H](O)[C@]5(CC)C=CCN6CC[C@]43[C@@H]65)C2)C1 |  |  |  | 0 | 0 |  |  |  |  | 0 |  |  |  | 0 | 9.48
CC[C@]1(O)C[C@H]2CN(CCc3c([nH]c4ccccc34)[C@@](C(=O)OC)(c3cc4c(cc3OC)N(C)[C@H]3[C@@](O)(C(=O)NCCN(C)C)[C@H](O)[C@]5(CC)C=CCN6CC[C@]43[C@@H]65)C2)C1 |  |  |  |  | 0 |  |  |  |  | 0 | 51 | 0 |  |  | 8.5
CC[C@]1(O)C[C@H]2CN(CCc3c([nH]c4ccccc34)[C@@](C(=O)OC)(c3cc4c(cc3OC)N(C)[C@H]3[C@@](O)(C(=O)NCC#N)[C@H](O)[C@]5(CC)C=CCN6CC[C@]43[C@@H]65)C2)C1.O=S(=O)(O)O |  |  |  | 0 | 76 | 0 |  |  |  |  |  |  | Toxic | 26 | 
